# Experimental data of several laboratories.
# Each line is one published result; the experiments were not run side by side.
# Observed: binding
# CDK4 with cyclin D3: Cyclin-dependent kinase 4, with cyclin D3 (CDK4, Homo sapiens, UniProt P11802)
# CDK4: Cyclin-dependent kinase 4 (CDK4, Homo sapiens, UniProt P11802)
# CDK4 with cyclin D1: Cyclin-dependent kinase 4, with cyclin D1 (CDK4, Homo sapiens, UniProt P11802)
target,assay,setting,remaining binding [%],Structure (SMILES)
CDK4 with cyclin D3,competition with immobilised ligand,0.5 µM,95,CCCCC(=O)Nc1ccc(-c2ccc3ncn(CCC)c(=O)c3c2)cn1
CDK4,,1 µM,100,COc1ccc2[nH]c3c4[nH]c5ccc(OC)cc5c4c4c(c3c2c1)C(=O)NC4=O
CDK4,,0.1 µM,99,C1=C/COCc2cc(ccc2OCCN2CCCC2)Nc2nccc(n2)-c2cccc(c2)COC/1
CDK4 with cyclin D3,competition with immobilised ligand,1 µM,33,CNS(=O)(=O)c1ccc(Nc2ncc(C(F)(F)F)c(N3CCC[C@](C)(O)C3)n2)c(C)c1
CDK4 with cyclin D1,,1 µM,77,CN1CCN(C(=O)c2ccc(NC(=O)Nc3ccc(N(C)c4ccnc(Nc5ccc(CS(C)(=O)=O)cc5)n4)cc3)cc2)CC1
CDK4,competition with immobilised ligand,1 µM,97,C[C@]1(O)CCCN(c2nc(Nc3ccc(S(=O)(=O)N[C@H]4CC[C@H](CN5CCN(c6ccc(C7CCC(=O)NC7=O)cc6F)CC5)CC4)cc3F)ncc2C(F)(F)F)C1 (stereo partly drawn)
CDK4 with cyclin D1,,1 µM,97,Cc1ccc(NC(=O)c2ccnc(C(F)(F)F)c2)cc1-c1cc(OCCO)nc(N2CCOCC2)c1
CDK4 with cyclin D3,competition with immobilised ligand,1 µM,52,Cc1cc(S(=O)(=O)N[C@H]2CC[C@H](CN3CCN(c4ccc(C5CCC(=O)NC5=O)cc4F)CC3)CC2)ccc1Nc1ncc(C(F)(F)F)c(N2CCC[C@](C)(O)C2)n1 (stereo partly drawn)
CDK4 with cyclin D3,,1 µM,93,COc1ccc2oc(-c3ccc4nc(N)oc4c3)c/c(=N\c3ccccc3NC(=O)CCN)c2c1
